Common to all, as to type: functional, cell-based
Experiment [1] has as its system MCF7. Put plainly: Cytotoxicity against human MCF7 cells after 48 hrs by MTT assay. The note with it: MCF7, 48 h. The essentials: (§1)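 Cells grown in RPMI-1640 or DMEM with 10% FBS, 5% CO2, 37 °C. Adherent cells seeded and allowed 12 h to attach before compound addition; suspension cells seeded just before addition; initial density 1 × 10^5 cells/mL. Compound at 0.1, 1, 10, 100, 500 µM, triplicate, 48 h; doxorubicin positive control. Viability by MTT; IC50 by Reed and Muench method.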

Experiment [2] can be described thus: Cytotoxicity against human MCF7/ADR cells after 48 hrs by MTT assay. As to conditions: NCI/ADR-RES. The essentials: as §1
The subject of experiment [3] is KB. The experiment is described as follows: Cytotoxicity against human KB cells after 48 hrs by MTT assay. The essentials: as §1
(Tetrazolium assays rely on reduction of a dye to a coloured formazan, in cell work by metabolically active cells.)

Experiment [4] deals with SMMC-7721. Put plainly: Cytotoxicity against human SMMC7721 cells after 48 hrs by MTT assay. As to conditions: SMMC-7721, 48 h. The gist of the method:
as §1

For experiment [5], the system named is K562. Put plainly: Cytotoxicity against human K562 cells after 48 hrs by MTT assay. As to conditions: K562, 48 h. The gist of the method: as §1
The nature of experiment [6]: Cytotoxicity against human KB/VCR cells after 48 hrs by MTT assay. The gist of the method:
as §1

Here are results for 7 compounds from ChEMBL document CHEMBL1649356, “Triterpenoids from Aglaia abbreviata and their cytotoxic activities” (J Nat Prod, 2010).

`CC(=O)O[C@@H]1CC[C@]2(C)[C@H]3CC[C@@H]4[C@@H]([C@@](C)(O)CCCC(C)(C)OO)CC[C@@]4(C)[C@]3(C)CC[C@H]2C1(C)C` [AGLAIABBREVIATIN F]: the IC50 (as a rule, the concentration that inhibits the measured activity by half) in experiment [1] is over 10000 nM; in experiment [2] it was 5500 nM; in experiment [3], 600 nM; in experiment [4], 1400 nM; in experiment [5], 460 nM; in experiment [6] it was 310 nM.

In the case of `CC(=O)O[C@@H]1CC[C@]2(C)[C@H]3CC[C@@H]4[C@@H]([C@]5(C)C=CC(=O)O5)CC[C@@]4(C)[C@]3(C)CC[C@H]2C1(C)C` [AGLAIABBREVIATIN B], the IC50 in experiment [1], in experiment [2], in experiment [3], in experiment [4], in experiment [5] and in experiment [6] was over 10000 nM each time.

For the compound `COc1cccc2c1C(=O)c1c(O)c3c(c(O)c1C2=O)C[C@@](O)(C(=O)CO)C[C@@H]3O[C@H]1C[C@H](N)[C@H](O)[C@H](C)O1` [DOXORUBICIN], the IC50 is 540 nM in experiment [1]; over 10000 nM in experiment [2]; 12 nM in experiment [3]; 370 nM in experiment [4]; 170 nM in experiment [5]; 450 nM in experiment [6].

For `CC1(C)C(=O)CC[C@]2(C)[C@H]3CC[C@@H]4[C@@H]([C@]5(C)C=CC(=O)O5)CC[C@@]4(C)[C@]3(C)CC[C@@H]12` [AGLAIABBREVIATIN A], the IC50 in experiment [1], in experiment [2], in experiment [3], in experiment [4], in experiment [5] and in experiment [6] was over 10000 nM throughout.

Turning to `CC(=O)[C@H]1CC[C@]2(C)[C@@H]1CC[C@@H]1[C@@]3(C)CC[C@@H](O)C(C)(C)[C@@H]3CC[C@]12C` [AGLAIABBREVIATIN C], the IC50 was over 10000 nM in experiment [1]; over 10000 nM in experiment [2]; over 10000 nM in experiment [3]; over 10000 nM in experiment [4]; over 10000 nM in experiment [5]; 1100 nM in experiment [6].

For `CC1(C)C=CC[C@@](C)([C@H]2CC[C@]3(C)[C@@H]2CC[C@@H]2[C@@]4(C)CCC(=O)C(C)(C)[C@@H]4CC[C@]23C)O1` [AGLAIABBREVIATIN D], the IC50 is over 10000 nM in experiment [1]; over 10000 nM in experiment [2]; 1200 nM in experiment [3]; 2100 nM in experiment [4]; 1200 nM in experiment [5]; 960 nM in experiment [6].

On to `C=C(C/C=C/C(C)(C)O)[C@H]1CC[C@]2(C)[C@@H]1CC[C@@H]1[C@@]3(C)CCC(=O)C(C)(C)[C@@H]3CC[C@]12C` [AGLAIABBREVIATIN E], for which the IC50 in experiment [1] is over 10000 nM; in experiment [2], over 10000 nM; in experiment [3], 2700 nM; in experiment [4] it was 4200 nM; in experiment [5] it was 1800 nM; in experiment [6] it was 830 nM.
